The target in this experiment is Cannabinoid receptor 2 (Homo sapiens, UniProt P34972). The experiment can be described thus: Agonist activity at human recombinant CB2 receptor expressed in HEK293 cells coexpressing Galphaq/o5 assessed as calcium mobilization by FLIPR assay. An outline of the steps: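 HEK cells stably coexpressing human CB2 and chimeric Gαq/o5 were seeded at 75 000 cells/well the day before and loaded with no-wash calcium dye. Mean ± SEM, ≥3 experiments in duplicate.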
A general note: A change in cytosolic calcium serves as a functional read-out for many receptors and channels.

Chain of Cannabinoid receptor 2 (P34972 whole entry): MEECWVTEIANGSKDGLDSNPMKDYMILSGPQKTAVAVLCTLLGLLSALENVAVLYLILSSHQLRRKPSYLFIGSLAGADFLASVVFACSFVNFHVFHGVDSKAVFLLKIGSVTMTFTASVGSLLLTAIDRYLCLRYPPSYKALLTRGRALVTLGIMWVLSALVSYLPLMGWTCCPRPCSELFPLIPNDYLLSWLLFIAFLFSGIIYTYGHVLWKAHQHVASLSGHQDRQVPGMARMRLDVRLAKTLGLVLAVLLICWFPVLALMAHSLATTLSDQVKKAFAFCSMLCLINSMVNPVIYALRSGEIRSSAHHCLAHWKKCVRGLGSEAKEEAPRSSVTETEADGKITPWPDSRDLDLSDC

What is called EC50 is the concentration at which the effect is half-maximal. Regarding `CN1CCCCC1Cn1cc(C(=O)c2cc([N+](=O)[O-])ccc2I)c2ccccc21` (stereo unspecified) [3-[(2-iodo-5-nitrophenyl)carbonyl]-1-[(1-methylpiperidin-2-yl)methyl]-1H-indole], the EC50 was greater than 10 µM.

Values taken from BindingDB's records for doi:10.1021/jm901214q (Abbott Laboratories, 2010).
